MIC and Stabilty data for five molecules are collected here from ChEMBL document CHEMBL4811269, “Design, synthesis and antibacterial evaluation of novel C-11, C-9 or C-2'-substituted 3-O-descladinosyl-3-ketoclarithromycin derivatives” (Bioorg Med Chem Lett, 2021).

Data set [1] has as its system Streptococcus pneumoniae. Description: Antibacterial activity against erythromycin-resistant Streptococcus pneumoniae AB11 by broth microdilution method. Type of data set: functional. The procedure, abridged:
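MIC by standard NCCLS broth microdilution, reported in µg/mL. The strain expresses the ermB and mefA genes. Clarithromycin and azithromycin were run alongside as references.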

Data set [2] deals with Staphylococcus aureus. Description: Antibacterial activity against erythromycin-susceptible Staphylococcus aureus ATCC 25923 by broth microdilution method. It is filed as functional. An outline of the steps:
(§1)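 MIC determined by standard broth microdilution per NCCLS recommendations, read as minimal inhibitory concentration in µg/mL. Standard ATCC strains tested alongside the other panel strains, with clarithromycin and azithromycin as reference agents.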
(In general: Dilution methods test growth across graded concentrations, often in twofold steps.)

The test system of data set [3] is Streptococcus pyogenes. Description: Antibacterial activity against erythromycin-resistant Streptococcus pyogenes R1 by broth microdilution method. It is filed as functional. An outline of the steps: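 MIC by standard NCCLS broth microdilution, reported in µg/mL. The strain is a clinically isolated erythromycin-resistant strain. Clarithromycin and azithromycin were run alongside as references.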

In data set [4] the test system is Staphylococcus aureus. The data set can be described thus: Antibacterial activity against methicillin-resistant Staphylococcus aureus ATCC 43300 by broth microdilution method. Type of data set: functional. An outline of the steps:
(§2)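 MIC by standard NCCLS broth microdilution against resistant S. aureus strains, reported in µg/mL. Clarithromycin and azithromycin were run alongside as references.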

Data set [5] relates to Pseudomonas aeruginosa. Description: Antibacterial activity against penicillin-susceptible Pseudomonas aeruginosa ATCC 27853 by broth microdilution method. It is filed as functional. An outline of the steps: as §1
Data set [6] in a line: Chemical stability of the compound in pH 7.4 phosphate solution after 24 hrs by HPLC analysis. Type of data set: physicochemical. The conditions noted are these: buffer, pH 7.4, 24 h. An outline of the steps:
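Compound held in phosphate solution (pH = 7.4) at 25 °C and monitored by HPLC over 24 h. Stability judged from change in peak area.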

Data set [7] deals with Streptococcus pneumoniae. The data set can be described thus: Antibacterial activity against erythromycin-resistant Streptococcus pneumoniae B1 by broth microdilution method. It is filed as functional. The procedure, abridged:
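MIC by standard NCCLS broth microdilution, reported in µg/mL. The strain expresses the ermB gene. Clarithromycin and azithromycin were run alongside as references.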

Data set [8] deals with Bacillus subtilis. Description: Antibacterial activity against penicillin-susceptible Bacillus subtilis ATCC9372 by broth microdilution method. It is filed as functional. An outline of the steps: as §1
For data set [9], the system named is Staphylococcus aureus. The data set can be described thus: Antibacterial activity against penicillin-resistant Staphylococcus aureus ATCC 31007 by broth microdilution method. Type of data set: functional. The procedure, abridged:
as §2

Converted amounts (≈) assume the structure as drawn. Bounds are passed on as bounds.

As to `CO[C@]1(C)C[C@@H](C)[C@H](OC(=O)c2ccc(C)cc2)[C@H](C)CN(C)CCOC(=O)[C@H](C)C(=O)[C@H](C)[C@H]1O[C@@H]1O[C@H](C)C[C@H](N(C)C)[C@H]1OC(=O)c1ccc(C)cc1`, the minimum inhibitory concentration (MIC) is over 256 µg/mL in data set [1]; 128 µg/mL (≈ 164 µM) in data set [2]; over 256 µg/mL in data set [3]; over 256 µg/mL in data set [4]; over 128 µg/mL in [5]; over 256 µg/mL in data set [7]. Moreover, the minimum inhibitory concentration (MIC) in data set [8] was over 128 µg/mL; in data set [9] it was over 256 µg/mL. Besides, in data set [6], the Stabilty result is “Stable”.

In the case of `CO[C@]1(C)C[C@@H](C)[C@H](OC(=O)c2cccc(C(F)(F)F)c2)[C@H](C)CN(C)CCOC(=O)[C@H](C)C(=O)[C@H](C)[C@H]1O[C@@H]1O[C@H](C)C[C@H](N(C)C)[C@H]1OC(=O)c1cccc(C(F)(F)F)c1`, the MIC in [1] was over 256 µg/mL; in data set [2], 128 µg/mL (≈ 144 µM); in [3] it was over 256 µg/mL; in [4] it was over 256 µg/mL; in data set [5], over 128 µg/mL; in data set [7], over 256 µg/mL. For the same molecule, the MIC in data set [8] is over 128 µg/mL; in data set [9], over 256 µg/mL. Moreover, the Stabilty entry in data set [6] is “Stable”.

Turning to `CO[C@]1(C)C[C@@H](C)[C@H](OC(=O)c2ccccc2)[C@H](C)CN(C)CCOC(=O)[C@H](C)C(=O)[C@H](C)[C@H]1O[C@@H]1O[C@H](C)C[C@H](N(C)C)[C@H]1OC(=O)c1ccccc1`, the MIC in data set [1] was over 256 µg/mL; in data set [2], 128 µg/mL (≈ 170 µM); in data set [3] it was over 256 µg/mL; in data set [4], over 256 µg/mL; in data set [5], over 128 µg/mL; in data set [7] it was over 256 µg/mL. Also, the values for the MIC in data set [8] and in data set [9] were over 128 µg/mL and over 256 µg/mL, respectively. The Stabilty entry in [6] was “Stable”.

Regarding `CO[C@]1(C)C[C@@H](C)[C@H](OC(=O)c2ccc(Cl)cc2)[C@H](C)CN(C)CCOC(=O)[C@H](C)C(=O)[C@H](C)[C@H]1O[C@@H]1O[C@H](C)C[C@H](N(C)C)[C@H]1OC(=O)c1ccc(Cl)cc1`, the MIC was over 256 µg/mL in data set [1]; 128 µg/mL (≈ 156 µM) in data set [2]; over 256 µg/mL in [3]; over 256 µg/mL in data set [4]; over 128 µg/mL in data set [5]; 128 µg/mL (≈ 156 µM) in [7]. In addition, the minimum inhibitory concentration (MIC) was over 128 µg/mL in data set [8] and over 256 µg/mL in data set [9]. Also, the Stabilty result in data set [6] was “Stable”.

Regarding `CO[C@]1(C)C[C@@H](C)[C@H](OC(=O)c2ccc(Br)cc2)[C@H](C)CN(C)CCOC(=O)[C@H](C)C(=O)[C@H](C)[C@H]1O[C@@H]1O[C@H](C)C[C@H](N(C)C)[C@H]1OC(=O)c1ccc(Br)cc1`, the minimum inhibitory concentration (MIC) is over 256 µg/mL in data set [1]; 128 µg/mL (≈ 141 µM) in [2]; over 256 µg/mL in data set [3]; over 256 µg/mL in data set [4]; over 128 µg/mL in data set [5]; over 256 µg/mL in data set [7]. The minimal inhibitory concentration (MIC) in data set [8] is over 128 µg/mL; in [9], over 256 µg/mL.

By MIC is commonly meant the lowest concentration found to suppress growth. The low end stands for inhibition by little substance, the high end for a need for much substance.
